Data set [1] addresses T1, ATP-dependent translocase ABCB1 (Homo sapiens, UniProt P08183). Description: Inhibition of human MDR1 transfected in mouse L5178Y cells assessed as fluorescence activity ratio at 4 ug/ml after 10 mins by rhodamine 123 dye based fluorescence analysis. It is filed as cell-based.
The nature of data set [2]: Cytotoxicity against human HSC2 cells after 48 hrs by MTT assay. It is filed as functional. To be noted: HSC-2, 48 h, pooled result: one value given for 3 cell lines, strains, targets or settings. The essentials:
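Compounds were incubated with cells at 37 °C for 48 hr. HSC-2 and HSC-4 squamous carcinoma cells were grown in supplemented DMEM, and viability was read by MTT. HL-60 promyelocytic leukemia cells were grown in supplemented RPMI1640, and viability was read by trypan blue exclusion. CC50 is the concentration killing 50% of cells, reported as an average.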

For data set [3], the target named is T1, ATP-dependent translocase ABCB1. Description: Ratio of human MDR1 modulation transfected in mouse L5178Y cells at 40 ug/ml to human MDR1 modulation transfected in mouse L5178Y cells at 4 ug/ml. It counts as cell-based.
For data set [4] the target is unchanged. Description: Inhibition of human MDR1 transfected in mouse L5178Y cells assessed as fluorescence activity ratio at 40 ug/ml after 10 mins by rhodamine 123 dye based fluorescence analysis. It counts as cell-based.
Data set [5] shares this target. Description: Potency index, ratio of compound activity to verapamil hydrochloride activity for human MDR1 modulation transfected in mouse L5178Y cells at 4 ug/ml. It is filed as cell-based.

What is called CC50 is the concentration giving 50% cytotoxicity. Read a low CC50 as harm at low concentration.

T1 sequence (P08183 whole entry): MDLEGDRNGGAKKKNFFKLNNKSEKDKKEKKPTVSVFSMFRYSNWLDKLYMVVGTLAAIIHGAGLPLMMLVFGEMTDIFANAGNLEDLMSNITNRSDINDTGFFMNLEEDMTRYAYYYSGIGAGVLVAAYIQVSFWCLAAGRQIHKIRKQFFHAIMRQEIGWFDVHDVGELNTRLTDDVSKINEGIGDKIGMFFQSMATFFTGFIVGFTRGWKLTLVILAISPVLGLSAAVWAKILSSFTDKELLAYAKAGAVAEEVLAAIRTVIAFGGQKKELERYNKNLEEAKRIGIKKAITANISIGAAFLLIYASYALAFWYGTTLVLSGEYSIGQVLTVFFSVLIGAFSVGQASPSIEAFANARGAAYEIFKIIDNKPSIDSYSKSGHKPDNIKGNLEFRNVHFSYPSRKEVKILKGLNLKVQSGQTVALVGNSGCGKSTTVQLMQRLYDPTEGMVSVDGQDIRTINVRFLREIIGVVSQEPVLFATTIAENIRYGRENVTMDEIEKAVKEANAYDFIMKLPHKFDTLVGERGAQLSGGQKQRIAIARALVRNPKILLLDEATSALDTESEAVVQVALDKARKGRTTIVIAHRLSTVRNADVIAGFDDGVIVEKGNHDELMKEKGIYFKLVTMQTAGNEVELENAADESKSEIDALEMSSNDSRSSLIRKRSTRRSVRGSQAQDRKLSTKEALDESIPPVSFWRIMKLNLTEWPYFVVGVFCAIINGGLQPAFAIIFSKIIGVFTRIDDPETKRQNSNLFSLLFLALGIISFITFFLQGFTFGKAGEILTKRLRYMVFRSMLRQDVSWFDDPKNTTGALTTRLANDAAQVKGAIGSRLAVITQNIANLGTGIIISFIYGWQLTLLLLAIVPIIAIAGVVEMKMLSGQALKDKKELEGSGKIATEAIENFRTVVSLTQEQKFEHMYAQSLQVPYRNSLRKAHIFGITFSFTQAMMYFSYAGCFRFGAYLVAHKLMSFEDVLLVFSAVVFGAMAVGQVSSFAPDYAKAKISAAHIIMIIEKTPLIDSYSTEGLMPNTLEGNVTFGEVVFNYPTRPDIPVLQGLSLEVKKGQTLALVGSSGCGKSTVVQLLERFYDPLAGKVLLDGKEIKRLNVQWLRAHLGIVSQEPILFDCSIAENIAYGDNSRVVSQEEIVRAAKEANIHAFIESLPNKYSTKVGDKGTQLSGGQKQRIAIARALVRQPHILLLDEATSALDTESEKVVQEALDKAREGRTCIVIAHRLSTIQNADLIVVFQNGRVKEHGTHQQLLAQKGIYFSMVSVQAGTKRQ

On to `O=C1/C(=C/c2ccccc2)CN(C(=O)CCSCCS(=O)(=O)O)C/C1=C\c1ccccc1`, for which the Ratio in data set [1] was found to be 1.14; in data set [3], 1.05; in data set [4], 1.2. The compound also displayed a half-maximal cytotoxic concentration (CC50) in data set [2] of 154 µM.

On to `COc1ccc(/C=C2\CN(C(=O)CCSCCO)C/C(=C\c3ccc(OC)cc3)C2=O)cc1`, for which the Ratio in data set [1] is 37.1; in data set [3], 2.29; in data set [5] it was 9; in data set [4], 85.1. The compound further came in with a CC50 in data set [2] of 2.67 µM.

Take `O=C1/C(=C/c2ccc(Cl)cc2)CN(C(=O)CCSCCS(=O)(=O)O)C/C1=C\c1ccc(Cl)cc1`: the values for the Ratio in data set [1], in data set [3] and in data set [4] were 1.14, 1.5 and 1.71, respectively. The same compound displayed a CC50 in data set [2] of 29.7 µM.

As to `O=C1/C(=C/c2ccc([N+](=O)[O-])cc2)CN(C(=O)CCSCCS(=O)(=O)O)C/C1=C\c1ccc([N+](=O)[O-])cc1`, the Ratio worked out at 1.14 in data set [1], 1.5 in data set [3] and 1.71 in data set [4]. In data set [2], this compound displayed a CC50 of 4.73 µM.

In data set [2], `N[C@@H](Cc1ccc(N(CCCl)CCCl)cc1)C(=O)O` returned a CC50 of 14 µM.

On to `O=C1/C(=C/c2ccc(Cl)cc2)CN(C(=O)CCSCCO)C/C1=C\c1ccc(Cl)cc1`, for which the Ratio turned out to be 49.2 in data set [1], 0.92 in data set [3] and 45 in data set [4]. This compound yielded a CC50 in data set [2] of 0.66 µM.

For the compound `COc1ccc(/C=C2\CN(C(=O)CCSCCS(=O)(=O)O)C/C(=C\c3ccc(OC)cc3)C2=O)cc1`, the Ratio in data set [1] is listed as 1.27; in data set [3], 2.54; in data set [4], 3.23. In addition, the 50% cytotoxic concentration (CC50) in data set [2] was 91.7 µM.

As to `Cc1ccc(/C=C2\CN(C(=O)CCSCCO)C/C(=C\c3ccc(C)cc3)C2=O)cc1`, the Ratio in data set [1] is reported as 55.4; in data set [3], 0.8; in data set [4], 44.4. This compound also had a cytotoxic concentration (CC50) in data set [2] of 1.56 µM.

As for `COc1ccc(/C=C2\CN(C(=O)CCSCCS)C/C(=C\c3ccc(OC)cc3)C2=O)cc1`, the Ratio is reported as 18.9 in data set [1], 6.67 in data set [3] and 126 in data set [4]. In addition, the midpoint of cytotoxicity in data set [2], the CC50, lay at 3.37 µM.

With `Cc1ccc(/C=C2\CN(C(=O)CCSCCS(=O)(=O)O)C/C(=C\c3ccc(C)cc3)C2=O)cc1`, the Ratio was determined as 1.2 in data set [1], 1.33 in data set [3] and 1.6 in data set [4]. For the same compound, the midpoint of cytotoxicity in data set [2], the CC50, lay at 126 µM.

In the case of `O=C1/C(=C/c2ccc([N+](=O)[O-])cc2)CN(C(=O)CCSCCO)C/C1=C\c1ccc([N+](=O)[O-])cc1`, the Ratio in data set [1] came to 8.86; in data set [3], 2.26; in data set [4], 20. It took 0.39 µM to reach half-maximal cytotoxicity in data set [2] (CC50).

Consider `O=C1/C(=C/c2ccccc2)CN(C(=O)CCSCCO)C/C1=C\c1ccccc1`, for which the values for the Ratio in data set [1], in data set [3] and in data set [4] were 4.71, 9 and 42.4, respectively. Besides, half-maximal cytotoxicity in data set [2] (CC50) was put at 1.53 µM.

For the origin of these results see ChEMBL document CHEMBL3758096, “1-[3-(2-Hydroxyethylsulfanyl)propanoyl]-3,5-bis(benzylidene)-4-piperidones: A novel cluster of P-glycoprotein dependent multidrug resistance modulators” (Bioorg Med Chem Lett, 2016).
